Assay results reported in ChEMBL document CHEMBL4359823, “Switching on the activity of 1,5-diaryl-pyrrole derivatives against drug-resistant ESKAPE bacteria: Structure-activity relationships and mode of action studies” (Eur J Med Chem, 2019).
Converted amounts (≈) assume the structure as drawn. The source made the active and inactive calls. The rule behind the calls is not given here.

Key:
[1] = system: Staphylococcus aureus; assay: Antibacterial activity against methicillin resistant Staphylococcus aureus NCTC13277 measured after overnight incubation by microbroth dilution method; assay type: functional
Summary of the method: (§1)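 Microbroth dilution: DMSO stocks diluted in water, 2-fold series. Overnight TSB cultures back-diluted to OD 0.01 and mixed 1:1 with compound. Incubated overnight at 37 °C; MIC taken as lowest concentration without visible growth (<0.1 OD600). Run in duplicate; matching DMSO levels checked for effect on growth.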

[2] = system: Pseudomonas aeruginosa; assay: Antibacterial activity against Pseudomonas aeruginosa PAO1 measured after overnight incubation by microbroth dilution method; assay type: functional
Summary of the method: (§2)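 Microbroth dilution MIC. Compound DMSO stocks were diluted in water as a 2-fold series. Overnight TSB cultures were back-diluted to OD 0.01 and mixed 1:1 with compound. Plates were incubated overnight at 37 °C. MIC was the lowest concentration without visible growth (<0.1 OD600), run in duplicate.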

[3] = system: Klebsiella pneumoniae; assay: Antibacterial activity against Klebsiella pneumoniae M6 measured after overnight incubation by microbroth dilution method; assay type: functional; summary of the method: as §2
[4] = system: Enterococcus faecalis; assay: Antibacterial activity against vancomycin resistant Enterococcus faecalis NCTC12201 measured after overnight incubation by microbroth dilution method; assay type: functional; summary of the method: as §1
[5] = system: Klebsiella pneumoniae; assay: Antibacterial activity against Klebsiella pneumoniae NCTC13368 measured after overnight incubation by microbroth dilution method; assay type: functional; summary of the method: as §2
[6] = system: Escherichia coli; assay: Antibacterial activity against Escherichia coli NCTC12923 measured after overnight incubation in presence of phenylalanine arginine beta-naphthylamide by microbroth dilution method; assay type: functional; summary of the method: as §2
[7] = system: Escherichia coli; assay: Antibacterial activity against Escherichia coli NCTC12923 measured after overnight incubation by microbroth dilution method; assay type: functional; summary of the method: as §2
[8] = system: Klebsiella pneumoniae; assay: Antibacterial activity against Klebsiella pneumoniae M6 measured after overnight incubation in presence of polymyxin B nonapeptide by microbroth dilution method; assay type: functional
[9] = system: Staphylococcus aureus; assay: Antibacterial activity against methicillin resistant Staphylococcus aureus NCTC13616 measured after overnight incubation by microbroth dilution method; assay type: functional; summary of the method: as §1
[10] = system: Staphylococcus aureus; assay: Antibacterial activity against methicillin sensitive Staphylococcus aureus NCTC 6571 measured after overnight incubation by microbroth dilution method; assay type: functional; summary of the method: as §1
[11] = system: Pseudomonas aeruginosa; assay: Antibacterial activity against Pseudomonas aeruginosa NCTC13437 measured after overnight incubation in presence of polymyxin B nonapeptide by microbroth dilution method; assay type: functional
[12] = system: Pseudomonas aeruginosa; assay: Antibacterial activity against Pseudomonas aeruginosa PAO1 measured after overnight incubation in presence of polymyxin B nonapeptide by microbroth dilution method; assay type: functional
[13] = system: Acinetobacter baumannii; assay: Antibacterial activity against Acinetobacter baumannii AYE measured after overnight incubation by microbroth dilution method; assay type: functional; summary of the method: as §2
[14] = biological target: DNA gyrase (Staphylococcus aureus, UniProt P0A0K8+P20831, S84L); assay: Inhibition of Staphylococcus aureus DNA gyrase S84L mutant; assay type: protein-complex assay
[15] = system: Klebsiella pneumoniae; assay: Antibacterial activity against Klebsiella pneumoniae NCTC13368 measured after overnight incubation in presence of phenylalanine arginine beta-naphthylamide by microbroth dilution method; assay type: functional; summary of the method: as §2
[16] = system: Acinetobacter baumannii; assay: Antibacterial activity against Acinetobacter baumannii ATCC 17978 measured after overnight incubation by microbroth dilution method; assay type: functional; summary of the method: as §2
[17] = system: Escherichia coli; assay: Antibacterial activity against Escherichia coli NCTC12923 measured after overnight incubation in presence of polymyxin B nonapeptide by microbroth dilution method; assay type: functional
[18] = system: Enterococcus faecium; assay: Antibacterial activity against Enterococcus faecium NCTC12204 assessed as generation of drug resistance at 2 times MIC measured after 48 hrs by agar-based microbroth dilution method
[19] = system: Enterococcus faecalis; assay: Antibacterial activity against vancomycin sensitive Enterococcus faecalis NCTC775 measured after overnight incubation by microbroth dilution method; assay type: functional; summary of the method: as §1
[20] = system: Acinetobacter baumannii; assay: Antibacterial activity against Acinetobacter baumannii AYE measured after overnight incubation in presence of phenylalanine arginine beta-naphthylamide by microbroth dilution method; assay type: functional; summary of the method: as §2
[21] = system: Enterococcus faecalis; assay: Bacteriostatic activity against vancomycin resistant Enterococcus feacalis NCTC12204 at 4 times MIC measured at 0 to 24 hrs by time kill assay
[22] = system: Pseudomonas aeruginosa; assay: Antibacterial activity against Pseudomonas aeruginosa NCTC13437 measured after overnight incubation in presence of phenylalanine arginine beta-naphthylamide by microbroth dilution method; assay type: functional; summary of the method: as §2
[23] = system: Pseudomonas aeruginosa; assay: Antibacterial activity against Pseudomonas aeruginosa PAO1 measured after overnight incubation in presence of phenylalanine arginine beta-naphthylamide by microbroth dilution method; assay type: functional; summary of the method: as §2
[24] = system: Acinetobacter baumannii; assay: Antibacterial activity against Acinetobacter baumannii AYE measured after overnight incubation in presence of polymyxin B nonapeptide by microbroth dilution method; assay type: functional
[25] = system: Staphylococcus aureus; assay: Bactericidal activity against methicillin resistant Staphylococcus aureus NCTC13616 at 4 times MIC measured at 0 to 24 hrs by time kill assay; assay type: functional, organism-based
Summary of the method: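 Overnight cultures back-diluted to OD 0.01 in glass universals, compound added at 4 x MIC, 37 °C with shaking at 200 rpm. Sampled at 0, 2, 4, 6 and 24 h; CFU/mL counted by Miles-Misra; untreated control included.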

[26] = system: Pseudomonas aeruginosa; assay: Antibacterial activity against Pseudomonas aeruginosa NCTC13437 measured after overnight incubation by microbroth dilution method; assay type: functional; summary of the method: as §2
[27] = system: HeLa; assay: Cytotoxicity again human HeLa cells measured after 24 hrs by XTT assay; assay type: cell-based
Summary of the method: (§3)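 Cells were grown in EMEM with glutamine, 10% FBS and non-essential amino acids at 37 °C, 10% CO2. Seeding was 1 x 10^5 cells/mL (HEK293) or 4 x 10^4 cells/mL (HeLa), then 24 h adherence. Doubling compound dilutions were applied for 24 h. XTT/PMS was added for 4 h in the dark, with absorbance read at 450 nm. Untreated cells were the 100% control and water-treated cells the 0% control; IC50 was fitted.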

[28] = system: HEK293; assay: Cytotoxicity again human HEK293 cells measured after 24 hrs by XTT assay; assay type: cell-based; conditions: HEK293, 24 h; summary of the method: as §3
[29] = system: Klebsiella pneumoniae; assay: Antibacterial activity against Klebsiella pneumoniae M6 measured after overnight incubation in presence of phenylalanine arginine beta-naphthylamide by microbroth dilution method; assay type: functional; summary of the method: as §2
[30] = system: Staphylococcus aureus; assay: Antibacterial activity against Staphylococcus aureus NCTC13616 assessed as generation of drug resistance at 2 times MIC measured after 48 hrs by agar-based microbroth dilution method; assay type: functional
Summary of the method: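 Agar method: exponentially growing bacteria, in known numbers, plated on agar with doubling compound concentrations at and above the MIC; incubated 48 hours. Colonies growing above the MIC were picked and re-tested by microbroth MIC for raised resistance. Resistance frequency reported at 2xMIC.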

[31] = system: Enterococcus faecalis; assay: Antibacterial activity against vancomycin resistant Enterococcus faecalis NCTC12204 measured after overnight incubation by microbroth dilution method; assay type: functional; summary of the method: as §1
[32] = system: Acinetobacter baumannii; assay: Antibacterial activity against Acinetobacter baumannii ATCC 17978 measured after overnight incubation in presence of phenylalanine arginine beta-naphthylamide by microbroth dilution method; assay type: functional; summary of the method: as §2
[33] = system: Klebsiella pneumoniae; assay: Antibacterial activity against Klebsiella pneumoniae NCTC13368 measured after overnight incubation in presence of polymyxin B nonapeptide by microbroth dilution method; assay type: functional
[34] = system: Acinetobacter baumannii; assay: Antibacterial activity against Acinetobacter baumannii ATCC 17978 measured after overnight incubation in presence of polymyxin B nonapeptide by microbroth dilution method; assay type: functional
[35] = system: Staphylococcus aureus; assay: Bacteriostatic activity against methicillin resistant Staphylococcus aureus NCTC13616 at 4 times MIC measured at 0 to 24 hrs by time kill assay
[36] = biological target: Topoisomerase IV (Staphylococcus aureus, UniProt P0C1S7+P0C1U9); assay: Inhibition of Staphylococcus aureus topoisomerase-4 expressed in Escherichia coli assessed as relaxation of pBR322 substrate measured after 30 mins by agarose gel electrophoresis
[37] = Inhibition of Staphylococcus aureus DNA gyrase subunit A2B2 using relaxed pBR322 DNA as substrate measured after 30 mins in presence of ATP by ethidium bromide-based gel electrophoresis
Summary of the method: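 Supercoiling assay with S. aureus wild-type or S84L gyrase and relaxed pBR322, with or without varying compound, at 37 °C for 30 min. The reaction was stopped with STEB and extracted with chloroform:isoamyl alcohol (24:1). The aqueous phase was run on a 1% agarose gel and the supercoiled band quantified. IC50 came from at least three independent replicates.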

SMILES | MIC [1] | MIC [2] | MIC [3] | MIC [4] | MIC [5] | MIC [6] | MIC [7] | MIC [8] | MIC [9] | MIC [10] | MIC [11] | MIC [12] | MIC [13] | IC50 [14] | MIC [15] | MIC [16] | Activity [18] | MIC [19] | Activity [30] | MIC [31] | also measured
Cc1c(CNC2CCCCC2)cc(-c2ccc(C(C)C)cc2)n1-c1ccc(Cl)cc1 | 4 µg/mL (≈ 9.5 µM) | > 128 µg/mL | > 128 µg/mL | 4 µg/mL (≈ 9.5 µM) | > 128 µg/mL | 16 µg/mL | > 128 µg/mL | 128 µg/mL | 4 µg/mL (≈ 9.5 µM) | 4 µg/mL (≈ 9.5 µM) | 32 µg/mL | 8 µg/mL | > 128 µg/mL | 69.1 µM | > 128 µg/mL | 32 µg/mL (≈ 76 µM) | <9.4e-08 | 4 µg/mL (≈ 9.5 µM) | <7.6e-08 | 2 µg/mL (≈ 4.75 µM) | MIC [17]: 2 µg/mL; MIC [20]: 8 µg/mL; Activity [21]: Active; MIC [22]: > 128 µg/mL; MIC [23]: > 128 µg/mL; MIC [24]: 8 µg/mL; Activity [25]: Active; MIC [26]: > 128 µg/mL; IC50 [27]: 2.4 to 3 µg/mL (≈ 5.7 to 7.13 µM); IC50 [28]: 2.4 to 3 µg/mL (≈ 5.7 to 7.13 µM); MIC [29]: > 128 µg/mL; MIC [32]: 8 µg/mL; MIC [33]: > 128 µg/mL; MIC [34]: 2 µg/mL
Cc1c(CNC2CCC(NC(=N)N)CC2)cc(-c2ccc(Cl)cc2)n1-c1ccc(Cl)cc1 (stereo not drawn) | 4 µg/mL (≈ 8.5 µM) | 128 µg/mL (≈ 272 µM) | 32 µg/mL (≈ 68 µM) | 16 µg/mL (≈ 34 µM) | 128 µg/mL (≈ 272 µM) | 8 µg/mL | 8 µg/mL (≈ 17 µM) | 64 µg/mL | 2 to 4 µg/mL (≈ 4.25 to 8.5 µM) | 2 µg/mL (≈ 4.25 µM) | 16 µg/mL | 128 µg/mL | 64 to 128 µg/mL (≈ 136 to 272 µM) | 15.4 µM | 128 µg/mL | 16 µg/mL (≈ 34 µM) | <9.4e-08 | 8 µg/mL (≈ 17 µM) | <7.6e-08 | 4 µg/mL (≈ 8.5 µM) | Activity [35]: Active; IC50 [36]: 61.2 µM; MIC [17]: 4 µg/mL; MIC [20]: 64 µg/mL; Activity [21]: Active; MIC [22]: 64 µg/mL; MIC [23]: 128 µg/mL; MIC [24]: 32 µg/mL; MIC [26]: 16 µg/mL (≈ 34 µM); IC50 [27]: 11.7 to 18.9 µg/mL (≈ 24.8 to 40.2 µM); IC50 [28]: 11.7 to 18.9 µg/mL (≈ 24.8 to 40.2 µM); MIC [29]: 64 µg/mL; IC50 [37]: 7.48 µg/mL; MIC [32]: 16 µg/mL; MIC [33]: 128 µg/mL; MIC [34]: 16 µg/mL
C[C@H]1COc2c(N3CCN(C)CC3)c(F)cc3c(=O)c(C(=O)O)cn1c23.C[C@H]1COc2c(N3CCN(C)CC3)c(F)cc3c(=O)c(C(=O)O)cn1c23.O [LEVOFLOXACIN] | 8 µg/mL |  | 0.12 µg/mL | 1 µg/mL |  |  | < 0.12 µg/mL |  | 8 µg/mL | 0.12 µg/mL |  |  |  |  |  | 0.12 µg/mL | 7.08e-06 | 1 µg/mL | 1.87e-05 | 0.5 µg/mL | IC50 [36]: 9.85 µM; IC50 [37]: 8.71 µg/mL
Cc1c(CNC2CCCCCC2)cc(-c2ccc(Cl)cc2)n1-c1ccc(C(C)C)cc1 | 4 µg/mL (≈ 9.19 µM) | > 128 µg/mL | > 128 µg/mL | 2 µg/mL (≈ 4.6 µM) | > 128 µg/mL | 8 µg/mL | > 128 µg/mL | > 128 µg/mL | 4 µg/mL (≈ 9.19 µM) | 4 µg/mL (≈ 9.19 µM) | 16 µg/mL | 16 µg/mL | > 128 µg/mL | 43.7 µM | > 128 µg/mL | 32 µg/mL (≈ 73.6 µM) | <9.4e-08 | 2 µg/mL (≈ 4.6 µM) | <7.6e-08 | 2 µg/mL (≈ 4.6 µM) | Activity [35]: Active; MIC [17]: 2 µg/mL; MIC [20]: 4 µg/mL; Activity [21]: Active; MIC [22]: > 128 µg/mL; MIC [23]: 128 µg/mL; MIC [24]: 4 µg/mL; MIC [26]: > 128 µg/mL; IC50 [27]: 1.95 to 2.83 µg/mL (≈ 4.48 to 6.5 µM); IC50 [28]: 1.95 to 2.83 µg/mL (≈ 4.48 to 6.5 µM); MIC [29]: > 128 µg/mL; IC50 [37]: 15.49 µg/mL; MIC [32]: 4 µg/mL; MIC [33]: > 128 µg/mL; MIC [34]: 2 µg/mL
